Activity calls are given as the source filed them. The rule behind the calls is not given here.

The test system of series [1] is Hepatitis B virus. In words: Binding affinity to HBV dimeric capsid protein C150 mutant expressed in Escherichia coli BL21 (DE3) at 20 uM by Sypro orange staining based RT-PCR analysis.
A further series deals with HepG2. In words: Cytotoxicity against human HepG2 cells assessed as reduction in cell viability incubated for 2 days prior to compound washout followed by compound redosing and measured after 2 days by XTT assay. Type of series: cell-based. The conditions noted are these: hepg2, 48 h.
The subject of series [2] is Hepatitis B virus. The experiment in a line: Antiviral activity against HBV infected in human HepAD38 cells assessed as reduction in total DNA production incubated for 2 days prior to compound washout followed by compound redosing and measured after 2 days by dot-blot analysis. In kind it is functional, organism-based. Summed up: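 HepAD38 cells seeded at 3 × 10^4/well in tetracycline medium; next day washed twice with PBS and given tet-free complete medium with 2-fold serial dilutions, 1% final DMSO, replaced with fresh compound medium after 2 days. After 2 more days cells lysed (NP-40), DNA alkali-denatured, dot-blotted, probed with DIG-labelled HBV probe; chemiluminescence densitometry, variable-slope fit; mean ± SD of ≥2 experiments.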

In the case of `Cc1c(C(=O)Nc2ccccc2)sc(-n2cnnn2)c1C(N)=O`, the outcome in the series with Hepatitis B virus [1] was inactive.

Consider `Cc1c(C(=O)Nc2ccc(C#N)cc2)sc(N)c1C(N)=O`, for which the result in the series with Hepatitis B virus [1] was inactive.

Consider `Cc1ccc(C(=O)Nc2sc(C(=O)Nc3ccccc3)c(C)c2C(N)=O)s1`, for which the cytotoxic concentration (CC50) in the series with HepG2 was over 100 µM. For the same compound, the result with Hepatitis B virus [1] was Active.

Regarding `Cc1c(C(=O)Nc2ccc(F)c(F)c2)sc(N)c1C(=O)Nc1ccc(F)c(F)c1`, in the series with HepG2, the CC50 stood at 17 µM. Also, the outcome in the series with Hepatitis B virus [1] was Active.

As for `Cc1c(C(=O)Nc2ccccc2)sc(N)c1C(=O)Nc1ccc(F)c(F)c1`, in the series on HepG2, the CC50 worked out at 40 µM. In the series on Hepatitis B virus [1], the outcome was Active.

For `Cc1c(C(=O)Nc2ccccc2)sc(N)c1C#N`, the result in the series with Hepatitis B virus [1] was inactive.

Regarding `CC(C)Cc1sc(-c2nccs2)nc1C(=O)NCc1ccc(F)cc1`, the CC50 in the series with HepG2 came to 29 µM. The outcome in the series on Hepatitis B virus [1] was Active. Besides, in the series with Hepatitis B virus [2], the EC50 is 10 µM.

In the case of `Cc1cc(NC(=O)c2sc(N)c(C(N)=O)c2C)ccc1Cl`, in the series on HepG2, the CC50 is over 100 µM. Further, the result in the series with Hepatitis B virus [1] was Active. The EC50 with Hepatitis B virus [2] stood at 1.7 µM.

As for `NC(=O)c1c(N)sc2c1CCCC2`, the result with Hepatitis B virus [1] was inactive.

On to `Cc1cc(NC(=O)c2sc(N)c(C#N)c2C)ccc1F`, for which the CC50 with HepG2 is 96 µM. In addition, in the series with Hepatitis B virus [1], the outcome was Active.

Turning to `Cc1c(C(=O)Nc2ccc(C(F)(F)F)cc2)sc(N)c1C(N)=O`, the result in the series on Hepatitis B virus [1] was inactive.

With `O=C(N/C(C(=O)N1CCCCC1)=C(\Cl)c1ccccc1)c1ccccc1`, the CC50 in the series on HepG2 was found to be 61 µM. The outcome in the series on Hepatitis B virus [1] was Active. The EC50 in the series with Hepatitis B virus [2] turned out to be 4.8 µM.

Take `Cc1ccc(CC(=O)Nc2sc(C(=O)Nc3ccccc3)c(C)c2C(N)=O)cc1F`: the 50% cytotoxic concentration (CC50) in the series with HepG2 is over 100 µM. The result with Hepatitis B virus [1] was Active. In addition, the EC50 in the series with Hepatitis B virus [2] was over 10 µM.

For `Cc1c(C(=O)Nc2ccc(F)c(F)c2)sc(N)c1C(=O)Nc1ccccc1`, in the series with HepG2, the CC50 was determined as 26 µM. The outcome in the series with Hepatitis B virus [1] was Active.

Take `Cc1nc(=O)c2c(C)c(C(=O)Nc3ccccc3)sc2[nH]1`: in the series on Hepatitis B virus [1], the outcome was inactive.

For `COc1ccc(CNC(=O)c2c(N)sc(C(=O)Nc3ccccc3)c2C)cc1`, the outcome in the series with Hepatitis B virus [1] was Active. Moreover, the EC50 in the series with Hepatitis B virus [2] is over 10 µM.

Turning to `Cc1c(C(=O)Nc2cc(F)c(F)c(Cl)c2)sc(N)c1C#N`, the result with Hepatitis B virus [1] was inactive.

For the compound `Cc1c(C(=O)Nc2ccc(Cl)c(C(F)(F)F)c2)sc(N)c1C(N)=O`, the cytotoxic concentration (CC50) in the series on HepG2 was 72 µM. Moreover, the result with Hepatitis B virus [1] was Active.

Turning to `Cc1c(C(=O)Nc2ccc(F)c(F)c2)sc(N)c1C(=O)NC1CCCC1`, the outcome in the series on Hepatitis B virus [1] was Active. Besides, the 50% effective concentration (EC50) in the series with Hepatitis B virus [2] is over 10 µM.

`Cc1c(C(=O)Nc2ccccc2)sc(N)c1C(=O)NC1CCCC1`: the outcome with Hepatitis B virus [1] was inactive. Moreover, the EC50 with Hepatitis B virus [2] is over 10 µM.

For `Cc1c(C(=O)Nc2ccccc2)sc2[nH]c(CS(=O)(=O)c3ccccc3)nc(=O)c12`, in the series with Hepatitis B virus [1], the result was inactive.

Consider `Cc1c(C(=O)Nc2ccccc2)sc(NC(=O)Cc2ccc(F)c(F)c2)c1C(N)=O`, for which the CC50 with HepG2 is over 100 µM. The outcome in the series with Hepatitis B virus [1] was Active. In addition, the EC50 in the series with Hepatitis B virus [2] came to 10 µM.

Turning to `CCOC(=O)c1c(N)sc(C(=O)Nc2ccc(F)c(C)c2)c1C`, the CC50 in the series with HepG2 is over 100 µM. For the same compound, the outcome in the series with Hepatitis B virus [1] was Active.

As to `Cc1c(C(=O)Nc2ccccc2)sc(NC(=O)c2ccc(S(C)(=O)=O)cc2)c1C(N)=O`, in the series with HepG2, the CC50 was over 100 µM. For the same compound, the outcome in the series with Hepatitis B virus [1] was Active.

Turning to `Cc1c(C(=O)Nc2ccccc2)sc2[nH]c(-c3ccc(F)c(F)c3)nc(=O)c12`, the outcome with Hepatitis B virus [1] was inactive.

As for `Cc1cc(NC(=O)c2sc(N)c(C(=O)Nc3ccc(F)c(C)c3)c2C)ccc1F`, in the series on Hepatitis B virus [1], the outcome was inactive.

Take `CCOC(=O)C1=C(C)NC(c2ncccc2F)=NC1c1ccc(F)cc1Cl` (configuration not stated): the CC50 in the series on HepG2 is over 100 µM. For the same compound, the outcome in the series on Hepatitis B virus [1] was Active. The 50% effective concentration (EC50) in the series on Hepatitis B virus [2] turned out to be 0.41 µM.

In the case of `Cc1c(C(=O)Nc2ccccc2)sc2[nH]c(Cc3ccccc3)nc(=O)c12`, the result with Hepatitis B virus [1] was inactive.

With `Cc1c(C(=O)Nc2ccccc2)sc(NC(=O)N2CCOCC2)c1C(N)=O`, the result in the series with Hepatitis B virus [1] was inactive.

`Cc1c(C(=O)Nc2ccc(F)c(F)c2)sc(N)c1C#N`: in the series on HepG2, the CC50 was over 100 µM. Moreover, in the series with Hepatitis B virus [1], the result was Active. Besides, the EC50 in the series on Hepatitis B virus [2] is 10 µM.

As for `Cc1cc(NC(=O)c2c(N)sc(C(=O)Nc3ccccc3)c2C)ccc1F`, the CC50 with HepG2 is 40 µM. Further, the result in the series with Hepatitis B virus [1] was Active.

`Cc1c(C(=O)Nc2ccc(F)cc2)sc(N)c1C(N)=O`: the CC50 with HepG2 is over 100 µM. Further, the result with Hepatitis B virus [1] was Active.

In the case of `NC(=O)c1c(N)sc2c1CCN(C(=O)c1ccccc1)C2`, in the series on Hepatitis B virus [1], the outcome was inactive.

For the compound `Cc1c(C(=O)Nc2ccccc2)sc(N)c1C(=O)NC(C)C`, the outcome in the series with Hepatitis B virus [1] was inactive. In the series on Hepatitis B virus [2], the half-maximal effective concentration (EC50) was over 10 µM.

For the compound `Cc1c(C(=O)NCc2ccccc2)sc(N)c1C(N)=O`, the result in the series with Hepatitis B virus [1] was Active. Moreover, the EC50 in the series on Hepatitis B virus [2] worked out at 10 µM.

Regarding `Cc1c(C(=O)Nc2ccc(F)c(F)c2)sc(N)c1C(=O)Nc1ccc(Cl)cc1`, the result in the series on Hepatitis B virus [1] was Active. Also, the EC50 in the series with Hepatitis B virus [2] was over 10 µM.

On to `Cc1ccc(NC(=O)c2sc(N)c(C(N)=O)c2C)cc1`, for which the result in the series with Hepatitis B virus [1] was inactive. In addition, the EC50 in the series with Hepatitis B virus [2] is over 10 µM.

For the compound `Cc1c(C(=O)Nc2ccccc2)sc(NC(=O)c2csc([N+](=O)[O-])c2)c1C(N)=O`, in the series with HepG2, the CC50 was over 100 µM. Further, the result with Hepatitis B virus [1] was Active.

Take `Cc1c(C(=O)Nc2ccccc2)sc(N)c1C(=O)NC1CC1`: the outcome with Hepatitis B virus [1] was inactive. Besides, the EC50 with Hepatitis B virus [2] was over 10 µM.

Regarding `Cc1c(C(=O)Nc2ccccc2)sc(N)c1C(=O)Nc1ccccc1`, in the series with HepG2, the CC50 is over 100 µM. The result with Hepatitis B virus [1] was Active.

Regarding `NC(=O)c1c(N)sc2c1CCCN2C(=O)c1ccccc1`, the result with Hepatitis B virus [1] was inactive.

In the case of `Cc1c(C(=O)Nc2ccccc2)sc(NC(=O)c2cn[nH]c2)c1C(N)=O`, the CC50 in the series with HepG2 was over 100 µM. Also, the outcome with Hepatitis B virus [1] was Active.

As for `Cc1c(C(=O)Nc2ccccc2)sc(NC(=O)c2nccs2)c1C(N)=O`, the CC50 in the series with HepG2 is over 100 µM. Besides, the result with Hepatitis B virus [1] was Active.

Turning to `CCOC(=O)c1c(N)sc(C(=O)Nc2ccccc2)c1C`, the CC50 in the series on HepG2 worked out at 76 µM. Also, in the series on Hepatitis B virus [1], the outcome was Active. Moreover, the EC50 in the series with Hepatitis B virus [2] was over 10 µM.

For `Cc1c(C(=O)Nc2ccccc2)sc(NC(=O)c2ccsc2)c1C(N)=O`, the CC50 with HepG2 is over 100 µM. For the same compound, the outcome in the series with Hepatitis B virus [1] was Active.

Turning to `Cc1c(C(=O)Nc2ccc(F)c(C(F)(F)F)c2)sc(N)c1C(N)=O`, the CC50 with HepG2 is over 100 µM. Moreover, the result in the series with Hepatitis B virus [1] was Active.

Consider `O=C(Nc1ccc(F)c(F)c1)c1cc(S(=O)(=O)NC2CCCC2)ccc1F`, for which, in the series with HepG2, the CC50 was 17 µM. Besides, the outcome in the series on Hepatitis B virus [1] was Active. Also, the EC50 in the series with Hepatitis B virus [2] came to 0.25 µM.

For `Cc1c(C(=O)Nc2ccccc2)sc(NC(=O)c2cc(Cl)cc(Cl)c2)c1C(N)=O`, the CC50 in the series on HepG2 came to 49.5 µM. In addition, the outcome in the series on Hepatitis B virus [1] was Active.

`COc1ccc(NC(=O)c2sc(N)c(C(N)=O)c2C)cc1`: the outcome with Hepatitis B virus [1] was Active. Also, the EC50 in the series with Hepatitis B virus [2] came out at 10 µM.

Consider `Cc1c(C(=O)Nc2ccccc2)sc(N)c1C(=O)NCc1ccc(C(F)(F)F)cc1`, for which, in the series with Hepatitis B virus [1], the result was Active. Moreover, the concentration for a half-maximal effect (EC50) in the series on Hepatitis B virus [2] was over 10 µM.

With `Cc1c(C(=O)Nc2cc(F)c(F)c(Cl)c2)sc(N)c1C(N)=O`, the CC50 with HepG2 was determined as 72 µM. Also, the result in the series on Hepatitis B virus [1] was Active.

The record behind these values is ChEMBL document CHEMBL4411305, “5-Aminothiophene-2,4-dicarboxamide analogues as hepatitis B virus capsid assembly effectors” (Eur J Med Chem, 2019).
